The source of these data is ChEMBL document CHEMBL4052607 (J Med Chem, 2017).

Assay [1] deals with T1, D(3) dopamine receptor (Homo sapiens, UniProt P35462).
For the next assay, the species on record is Homo sapiens. The experiment in a line: Selectivity ratio of Ki for human D2 receptor to Ki for human D3 receptor. An outline of the steps:
(§1)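 Membranes from HEK293 cells stably expressing hD2R (long) or hD3R, 10 μg protein per tube, were incubated with 0.4 nM [3H]N-methylspiperone in EBSS with 0.2 mM sodium metabisulfite. Compound was tested over 13 half-log steps, 10 μM to 10 pM, in triplicate for 1 h at RT. Nonspecific binding was set with 10 μM (+)-butaclamol. Bound ligand was collected on PEI-soaked GF/B filters and counted by scintillation. Ki came from Cheng-Prusoff, at least 3 experiments.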

Assay [2] deals with T2, D(2) dopamine receptor (Homo sapiens, UniProt P14416). The experiment in a line: Agonist activity at D2 long receptor (unknown origin) expressed in CHOK1 cells assessed as beta-arrestin recruitment up to 30 uM after 90 mins by DiscoveRx PathHunter assay. It is filed as cell-based. A digest of the protocol: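 Agonist mode in CHO-K1 cells expressing D2R long isoform fused to a β-galactosidase fragment, with β-arrestin-2 carrying the complementary fragment. Compound in PBS plus 0.2 μM sodium metabisulfite was preincubated 90 min at 37°C. PathHunter reagent was then added for 30 min at RT and luminescence read. RLU were normalized to the response at maximal dopamine.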
T2 sequence (P14416 whole entry, the tested form may be a part, canonical isoform): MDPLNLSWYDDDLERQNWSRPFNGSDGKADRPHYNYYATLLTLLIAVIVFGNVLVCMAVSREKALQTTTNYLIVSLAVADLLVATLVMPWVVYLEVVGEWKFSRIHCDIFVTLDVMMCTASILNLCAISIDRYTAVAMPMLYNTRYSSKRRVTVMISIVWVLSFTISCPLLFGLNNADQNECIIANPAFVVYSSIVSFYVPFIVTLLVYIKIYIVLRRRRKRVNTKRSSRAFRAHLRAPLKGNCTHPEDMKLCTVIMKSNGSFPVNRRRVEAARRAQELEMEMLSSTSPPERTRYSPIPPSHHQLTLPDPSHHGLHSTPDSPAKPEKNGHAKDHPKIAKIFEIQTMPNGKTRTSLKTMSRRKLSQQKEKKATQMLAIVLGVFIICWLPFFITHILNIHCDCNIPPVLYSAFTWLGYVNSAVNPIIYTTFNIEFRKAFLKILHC

Assay [3] has as its target T2, D(2) dopamine receptor. Kind of assay: Displacement of [3H]N-methylspiperone from human D2L receptor expressed in HEK293 cell membranes after 1 hr by liquid scintillation counting analysis. A digest of the protocol: as §1
(In general: Loss of bound radioactivity is the signal in a displacement assay; it reports binding, not function.)

Assay [4] has as its target T2, D(2) dopamine receptor. The experiment in a line: Antagonist activity at D2 long receptor (unknown origin) expressed in CHOK1 cells assessed as inhibition of dopamine induced beta-arrestin recruitment after 90 mins by DiscoveRx PathHunter assay. The class given is cell-based. For orientation: Activated receptors often draw arrestin, which recruitment assays turn into a signal.

Assay [5] has as its target T1, D(3) dopamine receptor. The experiment in a line: Displacement of [3H]N-methylspiperone from human D3 receptor expressed in HEK293 cell membranes after 1 hr by liquid scintillation counting analysis.

Activity calls are given as the source filed them. No cut-off for these calls is given here.

T1 sequence (P35462 whole entry): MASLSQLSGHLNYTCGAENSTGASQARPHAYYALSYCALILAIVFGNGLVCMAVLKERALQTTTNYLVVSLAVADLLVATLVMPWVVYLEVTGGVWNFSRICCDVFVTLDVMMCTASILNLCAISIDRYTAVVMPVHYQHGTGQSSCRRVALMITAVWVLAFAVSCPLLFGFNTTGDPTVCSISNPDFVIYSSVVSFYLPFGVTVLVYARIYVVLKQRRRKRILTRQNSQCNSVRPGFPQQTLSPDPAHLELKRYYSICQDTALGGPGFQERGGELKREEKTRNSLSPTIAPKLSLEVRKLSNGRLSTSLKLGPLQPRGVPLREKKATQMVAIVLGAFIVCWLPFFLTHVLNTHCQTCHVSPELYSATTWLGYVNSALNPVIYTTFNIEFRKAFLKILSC

On to `N#Cc1ccc2c(c1)CNCC2`, for which the pKb – broadly, the negative decadic logarithm of the Kb, by convention in mol/L – at D(3) dopamine receptor [1] turned out to be 5.49; on D(2) dopamine receptor [4], 5.37. Also, the Ratio Ki in the assay listed under Homo sapiens is 7.5. The result at D(2) dopamine receptor [2] was inactive. In addition, the Ki (commonly the dissociation constant of the complex between target and ligand, obtained from inhibition or displacement) at D(2) dopamine receptor [3] is 11.4 µM; at D(3) dopamine receptor [5] it was 1.52 µM. Besides, the Kb – broadly, the affinity of an antagonist, worked out from how it opposes an agonist – on D(2) dopamine receptor [4] was determined as 4.27 µM.

For the compound `N#Cc1ccc2c(c1)CCN(CC[C@H]1CC[C@H](NC(=O)c3ccnc4ccccc34)CC1)C2`, the result at D(2) dopamine receptor [2] was inactive.

Take `N#Cc1cccc(N2CCNCC2)c1`: the pKb was determined as 5.42 on D(3) dopamine receptor [1] and 5.68 on D(2) dopamine receptor [4]. Also, in the assay listed under Homo sapiens, the Ratio Ki was found to be 8.4. Also, the outcome on D(2) dopamine receptor [2] was inactive. The Ki is 4.89 µM on D(2) dopamine receptor [3] and 0.581 µM at D(3) dopamine receptor [5]. For the same compound, the Kb on D(2) dopamine receptor [4] turned out to be 2.09 µM.
